Source: PubChem (Sanford-Burnham Center for Chemical Genomics)
This is a sample that favours compounds with a hit; in the whole collection about 3.1% have one here.
SENP8 block-1 – inhibitors of human SENP8 protease; Q96LD8; recombinant SENP8, Nedd8 substrate fluorescence; inhibition, % at 20 µM; 360,000 compounds, 0.64% hits; in the data active means inhibition mostly above about 40%, no sharp cut-off; inactive means mostly below about 27%
SENP6 inh – SENP6 protease inhibition. Q9GZR1. Recombinant SENP6 catalytic domain, aminoluciferin luminescence. inhibition, % at 10 µM. 330,000 compounds, 1.8% hits;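 active means inhibition above about 50% at the single tested dose, limit read from the data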;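 further: plate controls were DMSO wells with enzyme for no effect and DMSO wells lacking enzyme for full effect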
Apaf1 inhib – blocks human Apaf-1 apoptosome activity; inhibition, % at 20 µM; O14727; 330,000 compounds, 0.71% hits; reconstituted apoptosome caspase-3 activity, DEVD-Rh110 fluorescence; AID 489030; active means inhibition of at least 40% at 20 µM;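 further: plate controls were DMSO wells for no effect and DEVD-CHO caspase inhibitor wells for full effect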
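Material: reconstituted apoptosome with Apaf-1, cytochrome c, caspase-9, procaspase-3, dATP; medium: pH 7.5 Hepes buffer with CHAPS, BSA, DTT; also added: cytochrome c and DEVD-Rh110 substrate; timing: 30 min plus 50 min, RT; signal: Rh110 fluorescence intensity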
SENP7 block – inhibitors of human SENP7 protease. recombinant SENP7, Z-RLRGG-aminoluciferin luminescence, 40 min. AID 434973. inhibition, % at 5 µM. 330,000 compounds, 1.5% hits;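 active means inhibition above about 50% at the single test dose, limit read from the data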;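 further: plate controls were DMSO with enzyme for no effect and no enzyme buffer wells for full effect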
UBC13 inh – blocks human UBC13 polyubiquitin chain formation; P61088; TR-FRET; inhibition, % at 20 µM; 330,000 compounds, 0.47% hits; in the data active means inhibition above about 45%, passing the limit was not always enough
SENP8 block-2 – blocks the human protease SENP8 | inhibition, % at 10 µM | Q96LD8 | purified SENP8, Z-RLRGG-aminoluciferin cleavage, luminescence | AID 2540 | 330,000 compounds, 1.2% hits; in the data active means inhibition above about 50%
The depositor's hits bear a star; x = not tested or not shown.

SMILES	SENP8 block-1	SENP6 inh	Apaf1 inhib	SENP7 block	UBC13 inh	SENP8 block-2
Nc1cccc(C(=O)OCC(=O)c2ccccc2)c1	10	68*	-5	70*	-5	55*
CC(/C=N/N1CCN(c2ccccn2)CC1)=C\c1ccccc1	2	59*	0	63*	6	31
COc1ccc(-c2ncncc2-c2csc(C)n2)c(O)c1OC	27	-12	4	-11	-6	-4
O=C(N/N=C/C(Br)=C/c1ccccc1)c1cccs1	-3	62*	16	38	-2	51*
CCCCCNc1nc(-c2ccccc2)cs1	x	64*	13	10	-4	32
CN1C(=S)SC(N(O)C(=O)Nc2cccc3ccccc23)C1(C)C (stereo not drawn)	-433	57*	25	26	-24	23
O=C(Nc1ccccc1)Nc1nccs1	9	25	-14	7	3	5
COc1cc(N=Nc2ccc(Br)cc2)cc(C=O)c1O	44*	x	x	x	x	x
O=C(NCCC1=CCCCC1)c1[nH]c(C(F)(F)F)nc1-c1ccccc1	30	x	x	x	x	x
CC(C)(C)OC(=O)CN1C(=O)S/C(=C\c2ccc(-c3cccc(C(=O)O)c3)o2)C1=O	x	78*	-9	9	-13	68*
CC1=NC(=O)C(N=Nc2ccccc2)N1c1ccccc1 (stereo not drawn)	46*	-10	9	4	-12	-6
Cc1cccc(C)c1NC(=O)C1c2ccccc2OCC(=O)N1Cc1cccnc1 (stereo not drawn)	2	x	x	x	x	x
N#Cc1c(N)nc(SCc2ccncc2)c(C#N)c1-c1cccs1	-62	-9	14	-3	26	-7
Cc1ccc(C(=O)N/C(=C\c2ccc(-c3ccccc3[N+](=O)[O-])o2)C(=O)NCCCN2CCOCC2)cc1	-128	44	65*	12	-23	32
CC(=O)c1ccc(NC(=S)Nc2cccc3cnccc23)cc1	-318	87*	96*	61*	-58	92*
CCNC(=O)C1(C)CCCN(Cc2cccc(Oc3ccccc3)c2)C1 (stereo not drawn)	16	x	x	x	x	x
Cc1ccc(N2C(=O)c3ccc(N)cc3C2=O)cc1	-104	13	15	23	-9	5
CNc1ccc2ncc(-c3ccccc3NC(C)=O)n2n1	-478	x	x	x	x	x
Cc1cc(=O)c2c(o1)C(=O)c1occc1C2=O	75*	x	x	x	x	x
CCN(CC)CCCN=C1N[C@@H](c2cccc(F)c2)C(C(=O)OC)=C(C)N1Cc1ccccc1	14	0	9	8	22	4
C#CCOCCOCCOCCNc1nc(N2CCN(C(=O)CCCCCCCCCCNC(=O)Cn3cc(C[C@@H](C)O)nn3)CC2)nc(N2CCN(C(=O)CCCCCCCCCCNC(=O)[C@H](CCCCN)n3cc(C[C@@H](C)CC)nn3)CC2)n1	19	-36	71*	11	122*	-25
O=S(=O)(c1ccccc1)N(CC(O)CN1CCCC1)c1ccccc1 (stereo not drawn)	13	-17	17	8	9	-2
O=C1c2ccccc2C2=Nc3ccccc3SC(c3cccc(F)c3)C12 (stereo not drawn)	27	-2	4	5	-51	3
C[C@]12C=CC(=O)C=C1CC[C@@H]1C2=CC[C@]2(C)[C@@H](C(=O)CN3CCN(c4cc(N5CCCC5)nc(N5CCCC5)n4)CC3)CC[C@@H]12	22	64*	87*	31	-22	76*
CC1Cc2cc(/C=C3/SC(N4CCC(C(N)=O)CC4)=NC3=O)ccc2O1 (stereo not drawn)	-71	-14	-1	-8	-24	-13
SMILES	SENP8 block-1	SENP6 inh	Apaf1 inhib	SENP7 block	UBC13 inh	SENP8 block-2
CC(C)n1c(=O)nc(-c2ccccc2)c2cc3c(cc21)OCO3	-259	x	x	x	x	x
COC(=O)C1CCN(C2=C(NS(=O)(=O)c3ccc(Cl)cc3)C(=O)c3ccccc3C2=O)CC1	40*	-8	39	20	-68	6
O=C(Nc1ccc(NC(=O)c2cccs2)cn1)c1ccccc1	5	64*	-3	67*	4	38
COCCCn1cc(CN(C)C2CN(Cc3cn(CCCOC)nn3)S(=O)(=O)C2)nn1 (stereo not drawn)	12	x	x	x	x	x
Cc1noc(C)c1C(=O)N1CCC1(C)C(=O)NS(=O)(=O)c1cccc(OC(F)F)c1 (stereo not drawn)	9	x	x	x	x	x
O=c1c2c(nc3cc(-c4cccc(F)c4)[nH]n13)CCC2	-270	60*	1	45	15	44
CCSc1nnc(NC(=O)c2cccnc2)s1	10	11	-9	16	0	0
O=C(NC1CCCCC1)c1nc(C2CCNCC2)oc1-c1ccccc1	26	x	x	x	x	x
CCOC(=O)c1c(NC(=O)COC(=O)c2ccc(Cl)nc2)sc(C)c1C	-9	x	x	x	x	x
COc1ccccc1S(=O)(=O)N(C)C[C@@H]1OCc2cnnn2CCCC(=O)N([C@@H](C)CO)C[C@H]1C	12	x	x	x	x	x
